Only some compounds are listed: those with a hit (about 1.3% of all), similar ones and a draw of the others.
GASC-1 inh: inhibitors of human GASC-1 (JMJD2C) demethylase; GST-JMJD2C(1-420) H3K9me3 demethylation, DELFIA europium; inhibition, % at 2.35 µM; Q9H3R0; AID 2099; 330,000 compounds, 0.069% hits;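 active = more than half of a compound's replicate wells show inhibition beyond 50%, single wells judged on their own value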;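 also: signal counts dimethyl H3K9 product captured on neutravidin plate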
proCasp3 act: procaspase-3 (human) activation | 330,000 compounds, 0.11% hits | P42574 | activation, % at 8.5 µM | recombinant procaspase-3 D3A, Ac-DEVD-pNA absorbance 405 nm;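 active = activation above the mean of all tested compounds plus 3 SD, cut at about 21% in these data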
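Assay system – Procaspase-3 D3A mutant · Benchmarks – DMSO low control, extra-enzyme high control · Technique – 405 nm absorbance of p-nitroaniline, reads at 0 and 120 min · Doses – 8.5 µM nominal · Measure – % activation between DMSO and enzyme-spiked controls · Also added – Ac-DEVD-pNA chromogenic peptide substrate · Schedule – 1 h compound preincubation, 2 h substrate hydrolysis at 25 °C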
Hep lipid drop: modulators of hepatic lipid droplet formation; AML12 mouse hepatocytes, oleate lipid droplets, BODIPY imaging; inhibition, % at 6.5 µM; 240,000 compounds, 0.4% hits;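 active = lipid droplet intensity inhibited by at least 50%, with more than 500 cells counted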
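Material: mouse AML12 hepatocyte cell line, fixed after treatment; Timing: compound with oleate, overnight; Technique: high-content imaging of BODIPY-stained droplets and DAPI nuclei; Probe or stimulus: oleate, 100 µM final; Dosing: compound at 6.5 µM only.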
proCasp7 act: activates human procaspase-7, counter-screen for procaspase-3 activators. AID 463210. P55210. recombinant procaspase-7, Ac-DEVD-pNA absorbance 405 nm; D23A/D198A/D206A triple mutant, cannot self-cleave; scale: DMSO 0, 5 µM enzyme 100. activation, % at 8.5 µM. 330,000 compounds, 0.093% hits;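 active = percent activation above the screen-wide mean plus 3 SD, cut at about 25% in these data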
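Assay system: Uncleavable procaspase-7 mutant enzyme; Input: 2 µM procaspase-7 mutant as dispensed; Also added: DEVD-pNA substrate; Medium: Zinc-free HEPES pH 7.4 with 300 mM NaCl, 0.01% Triton X-100; Timing: 1 h compound preincubation, 2 h substrate cleavage, 25 °C; Measured by: Epi-absorbance of released pNA at 405 nm, two timepoints.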
GRK2 inh: blocks RNA aptamer binding to human GRK2; P25098; bead flow cytometry, FAM-aptamer displacement from GRK2; inhibition of aptamer binding, % at 10 µM; 330,000 compounds, 0.59% hits; AID 488847;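 active = inhibition of aptamer binding above 40%, roughly 3 SD of noise, on plates passing a quality check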;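 also: median bead fluorescence of bound FAM aptamer so fluorescent compounds give negative values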
VLA-4 inh: inhibition in a human VLA-4 binding assay; P13612; VLA-4 expressing cells, ligand binding flow cytometry; inhibition, % (about 7 µM as worked out from the volumes in the protocol); 330,000 compounds, 0.2% hits; AID 2557; in the data active = inhibition above about 50%
Target sequence (P13612 whole entry, looked up): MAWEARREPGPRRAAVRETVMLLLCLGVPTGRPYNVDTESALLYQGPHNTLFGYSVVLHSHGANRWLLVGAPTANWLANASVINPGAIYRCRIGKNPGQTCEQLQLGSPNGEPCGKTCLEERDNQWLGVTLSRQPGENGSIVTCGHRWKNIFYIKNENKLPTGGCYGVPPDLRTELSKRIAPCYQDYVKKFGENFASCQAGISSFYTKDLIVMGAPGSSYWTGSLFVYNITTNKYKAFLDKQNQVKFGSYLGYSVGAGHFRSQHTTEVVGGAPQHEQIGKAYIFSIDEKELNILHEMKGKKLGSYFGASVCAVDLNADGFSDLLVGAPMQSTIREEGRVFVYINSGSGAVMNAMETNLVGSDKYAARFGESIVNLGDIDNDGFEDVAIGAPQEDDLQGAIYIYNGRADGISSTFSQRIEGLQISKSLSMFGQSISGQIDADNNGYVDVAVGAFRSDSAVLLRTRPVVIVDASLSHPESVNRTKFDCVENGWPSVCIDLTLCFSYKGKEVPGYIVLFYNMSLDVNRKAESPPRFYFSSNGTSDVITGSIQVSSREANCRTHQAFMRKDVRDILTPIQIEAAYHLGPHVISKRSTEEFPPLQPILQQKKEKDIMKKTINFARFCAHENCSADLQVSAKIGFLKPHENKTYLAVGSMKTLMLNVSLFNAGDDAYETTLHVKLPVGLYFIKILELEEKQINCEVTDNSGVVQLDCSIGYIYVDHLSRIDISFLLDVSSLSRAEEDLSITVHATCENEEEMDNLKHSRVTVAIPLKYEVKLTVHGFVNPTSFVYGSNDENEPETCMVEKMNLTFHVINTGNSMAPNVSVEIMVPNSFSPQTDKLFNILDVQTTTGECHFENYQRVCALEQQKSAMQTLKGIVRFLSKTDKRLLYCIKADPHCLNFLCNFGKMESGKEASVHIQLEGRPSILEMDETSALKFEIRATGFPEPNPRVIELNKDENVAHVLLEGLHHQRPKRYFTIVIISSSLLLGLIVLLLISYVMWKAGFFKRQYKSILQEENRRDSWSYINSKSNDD
GRK2 CP1: confirmation of human GRK2 inhibitors displacing RNA aptamer; shares compounds with GRK2 inh; bead-bound GRK2, FAM-aptamer displacement, flow cytometry; aptamer displacement, % at 10 µM; 2,000 compounds, 4% hits;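 active = aptamer displacement above 40%, near three times the noise of non-fluorescent compounds, on plates passing quality checks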;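 also: negative values mostly reflect intrinsic compound fluorescence rather than true enhancement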
Aptamer quench: counter-screen for GRK2 aptamer inhibitors: fluorescent aptamer quenchers | fluorescence change (kMESF span), kMESF (no concentration beside the values) | 110 tested, under 10 active | AID 504521 | shares compounds with GRK2 inh | Fluorescent RNA aptamer beads, quenching, flow cytometry; hits give high values;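 active = compounds whose bead fluorescence drops by more than 37 kMESF across the dose range, marking them as dye quenchers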
Aptamer quench SP: quenches fluorescent RNA aptamer, GRK2 hit artifact; shares compounds with GRK2 inh; Carboxyfluorescein RNA aptamer on beads, flow cytometry quenching; hits give low values; fluorescence response (% of DMSO), % at 10 µM; 2,000 tested, under 10 active; AID 504580;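 active = compounds that quench the bead-bound fluorescent RNA probe, cutting fluorescence to under half of the solvent control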;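 also: counterscreen run without GRK2 so only probe quenching by compound is measured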
GRK2 CP2: human GRK2 inhibition confirmation, cherry pick 2; shares compounds with GRK2 inh; bead-bound GRK2, FAM-aptamer displacement, flow cytometry; inhibition of aptamer binding, % at 10 µM; 360 tested, under 10 active;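 active = inhibition of aptamer binding above 40%, about triple the noise seen with nonglowing compounds, on plates passing quality control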;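 also: negative values mostly come from compounds that fluoresce themselves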
FAM quench CP2: quenches fluorescent RNA aptamer, GRK2 hit artifact | shares compounds with GRK2 inh | carboxyfluorescein RNA aptamer beads, flow cytometry quenching; hits give low values | fluorescence response vs DMSO, % at 10 µM | 360 tested, under 10 active;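 active = response vs DMSO under 50%, meaning signal dropped by over half, treated as fluorescence quencher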;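 also: labelled aptamer on streptavidin beads without GRK2 as a quench counter-screen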
FAM quench DR: quenches fluorescent RNA aptamer, GRK2 hit artifact; shares compounds with GRK2 inh; Bead-bound FAM RNA aptamer fluorescence quenching, flow cytometry; hits give low values; fluorescence ratio to DMSO, % at 11.1 µM; 35 tested, under 10 active;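 active = compounds that dim the fluorescent label, raw bead signal shifting by over 33 units between lowest and highest dose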
Numbers stand for hits; - = inactive; . = not tested or not shown; ! = a repeat was not active.

SMILES | GASC-1 inh | proCasp3 act | Hep lipid drop | proCasp7 act | GRK2 inh | VLA-4 inh | GRK2 CP1 | Aptamer quench SP | others
COc1ccc(OCC(=O)N2CCN(c3nnc(-c4ccc(C)cc4)c4ccccc34)CC2)cc1 | - | - | - | - | 54 | - | - | -
O=[N+]([O-])c1ccccc1NCCNc1ncc(C(F)(F)F)cc1Cl | - | - | - | - | - | - | . | .
CC(=O)N1CCN(Cc2nc3cc(Cl)ccc3c(=O)[nH]2)CC1 | - | - | - | - | 87 | - | 42 | - | Aptamer quench=-;GRK2 CP2=-;FAM quench CP2=-;FAM quench DR=-
O=CN1c2ccccc2CSc2ccccc21 | - | - | . | - | 74 | - | - | -
Cc1ccc(-c2nc(-c3ccncc3)no2)cc1 | - | . | - | . | - | - | . | .
CN(C)c1cccc(C(=O)OCc2cc(=O)oc3cc(O)ccc23)c1 | - | - | - | - | 54 | - | 55 | - | Aptamer quench=-
Cc1ccc(Cn2c(SC3CCOC3=O)nc3ccccc3c2=O)cc1 (stereo unspecified) | - | - | - | - | 43 | - | . | . | GRK2 CP2=-;FAM quench CP2=-
CC1CC(C)CN(S(=O)(=O)c2cccc(C(=O)OCCN3CCCC3=O)c2)C1 (stereo unspecified) | - | - | - | - | 89.0 | - | - | -
Cc1ccc(NC(=O)c2ccccc2OCC(=O)Nc2ccccc2F)cc1S(=O)(=O)N(C)C | . | - | . | - | - | - | . | .
CC(=Nc1ccccc1)C1=C(O)CCCC1=O | - | - | - | - | - | - | - | -
O=C(CSCc1ccccc1)Nc1ccc(S(=O)(=O)Nc2ncccn2)cc1 | - | - | - | - | - | - | . | .
COc1cc(/C=N/Nc2nc(C)nc3c2cnn3-c2ccccc2)ccc1O | . | . | - | . | . | . | . | .
CC(C)C(C(=O)O)N1C(=O)/C(=C/C=C/c2ccco2)SC1=S (stereo unspecified) | - | - | . | - | 95 | - | 55 | - | Aptamer quench=-
CCCN(CC(=O)Nc1ccccc1C)C(=O)c1cccc(S(=O)(=O)N2CCN(c3ccccc3)CC2)c1 | - | - | . | - | - | - | . | .
C=C(C)CCOC(=O)C(CC(=O)O)NCc1ccco1 (stereo unspecified) | - | - | . | - | 43 | - | - | -
O=c1[nH]c(CN2CCN(S(=O)(=O)c3ccc(Cl)cc3)CC2)nc2cc(Cl)ccc12 | - | - | - | - | - | - | . | .
COc1cccc(C(=O)NC2CCNCC2)c1 | - | - | - | - | - | - | . | .
COc1ccc(-c2cc3nc(C)c(CCC(=O)NCc4ccco4)c(C)n3n2)c(OC)c1 | - | - | - | - | - | - | . | .
Cc1ccc(Cl)cc1NS(=O)(=O)Cc1ccccc1 | - | - | - | - | - | - | . | .
COc1ccc(CCNC(=O)CSc2ccc3nnc(CCNC(=O)c4ccc(C)cc4)n3n2)cc1OC | - | - | - | - | 61 | - | . | . | GRK2 CP2=-;FAM quench CP2=-
CC(C)c1c(O)nc(SCc2ccc(F)cc2)[nH]c1=O | . | - | - | - | 60 | - | - | -
Cc1ccc(CCNC(=O)CCS(=O)(=O)c2ccc(Br)cc2)cc1 | - | - | - | - | - | - | - | - | Aptamer quench=-;FAM quench DR=-
CCOc1ccc(CCNC(=O)C2CC(C)=CCC2C(=O)O)cc1OCC (stereo unspecified) | - | - | - | - | 66 | - | 53 | - | Aptamer quench=-
CCC(CC)C(=O)Nc1ccc(C(=O)c2ccccc2)cc1 | - | - | - | - | 61.0 | - | . | . | GRK2 CP2=-;FAM quench CP2=-
Cc1cc(C(=O)COC(=O)c2ccc(F)cc2F)c(C)n1C1CC1 | - | - | . | - | - | - | . | .
SMILES | GASC-1 inh | proCasp3 act | Hep lipid drop | proCasp7 act | GRK2 inh | VLA-4 inh | GRK2 CP1 | Aptamer quench SP | others
O=C1CN(C(=O)COC(=O)Cc2ccccc2F)c2ccccc2N1 | - | - | . | - | - | - | . | .
COc1ccc(C(=O)[C@H]2[C@H]3C(=O)N(c4ccc(OC(C)=O)cc4)C(=O)[C@H]3C3C=CC=NN32)cc1 (stereo partly specified) | - | - | - | - | - | - | . | .
CC(=O)Nc1ccc(Oc2ccc([N+](=O)[O-])cc2Cl)cc1 | - | - | - | - | - | - | . | .
CCOc1ccc(C(C)NC(=O)c2cccs2)cc1OCC (stereo unspecified) | - | - | . | - | - | - | . | .
O=C(O)c1cc(-c2ccco2)nc2ccc(Br)cc12 | - | - | - | - | 55! | - | - | -
CCCn1nnnc1NCc1c(F)cccc1Cl | - | - | - | - | 100 | - | - | -
NS(=O)(=O)c1cccc(C(=O)NC2CCSc3ccccc32)c1 (stereo unspecified) | - | - | - | - | - | - | . | .
CC(C)CNC(=S)N1CCN(c2nc3ccccc3s2)CC1 | - | - | - | - | 42 | - | - | -
CC1CCC2(CC1)NC(=O)N(NC(=O)c1cc3ccccc3o1)C2=O (stereo unspecified) | - | - | . | - | - | - | . | .
CC1(C)SC2c3ccccc3C(=O)N2[C@@H]1C(=O)NC1CC1 (stereo partly specified) | - | - | - | - | - | - | . | .
CN(C)CCNc1c2c(nc3ccccc13)CCC2 | - | - | - | - | - | - | . | . | GRK2 CP2=-;FAM quench CP2=-
CC1=C(C)CC(C(=O)NCc2ccc3c(c2)OCO3)C(C(=O)O)C1 (stereo unspecified) | - | - | - | - | - | - | . | .
O=C1CN(C(=O)c2ccccc2F)c2ccccc2N1 | - | - | - | - | 48 | - | - | -
O=C(NC(=S)NC1CCS(=O)(=O)C1)c1ccccc1 (stereo unspecified) | - | - | - | - | - | - | . | .
Cc1nc2c(sc(=S)n2Cc2ccco2)c(=O)n1CC(=O)Nc1ccccc1Cl | - | - | - | - | 84 | - | - | -
O=C(O)c1cccc2cc(-c3ccccc3)oc(=O)c12 | - | - | - | - | - | - | - | -
N#CC(c1ccccc1O)N1N=C(c2ccccc2)CC1c1ccccc1 (stereo unspecified) | - | - | - | - | 46 | - | - | 39
CCOc1ccc(NS(=O)(=O)c2ccc3[nH]c(=O)[nH]c3c2)cc1 | - | - | - | - | 50 | - | - | -
CCOC(=O)Nc1sc(C)nc1-c1ccccc1 | - | - | . | - | 44 | - | - | -

Source: PubChem BioAssay (several laboratories)
